KCNQ1 pot: potentiators or activators of KCNQ1 channel, primary screen, cell-based, thallium flux, high-throughput; CHO-K1 KCNQ1, thallium flux FluxOR fluorescence; stronger effect = higher value; B-score at 10 µM; 0.35% of 310,000 active;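 active = fluorescence ratio B-score, a plate-corrected score, at least three library SD, with initial intensity B-score within 5 SD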
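Doses: Single concentration per compound, DMSO matched to controls | Test system: KCNQ1-transfected CHO-K1 cells | Timing: 90 min dye loading and 20 min compound exposure, both at room temperature | Measured by: Kinetic FluxOR thallium fluorescence, 10-s 1-Hz baseline, 110-s post-stimulus read | Medium: Assay buffer with matched DMSO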
hERG protect: hERG rescue from dofetilide block, primary screen, cell-based, CHO-hERG, FluxOR thallium flux, dofetilide IC70 | Voltage-gated inwardly rectifying potassium channel KCNH2 (Homo sapiens), Q12809 | dofetilide IC70 present | activation (rescue from dofetilide block), less the hit threshold, % at 10 µM | 0.51% of 310,000 active | AID 1511, 2009;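 active = activation above the mean of controls blocked by dofetilide plus 5 SD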;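 also: thallium influx through hERG after potassium depolarization seen as dye fluorescence rise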
KCNK9 inh: KCNK9 potassium channel inhibitors, primary screen, HEK293 cells, thallium flux. FluxOR thallium flux fluorescence; stronger effect = lower value. B-score at 10 µM. 1.2% of 310,000 active. AID 488922, 2010;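 active = ratio B-score over 3 SD below the library mean, with starting fluorescence within 5 SD of its mean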;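 also: negative B-score means less thallium flux so channel inhibition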
Target sequence (Q9NPC2 whole entry, looked up): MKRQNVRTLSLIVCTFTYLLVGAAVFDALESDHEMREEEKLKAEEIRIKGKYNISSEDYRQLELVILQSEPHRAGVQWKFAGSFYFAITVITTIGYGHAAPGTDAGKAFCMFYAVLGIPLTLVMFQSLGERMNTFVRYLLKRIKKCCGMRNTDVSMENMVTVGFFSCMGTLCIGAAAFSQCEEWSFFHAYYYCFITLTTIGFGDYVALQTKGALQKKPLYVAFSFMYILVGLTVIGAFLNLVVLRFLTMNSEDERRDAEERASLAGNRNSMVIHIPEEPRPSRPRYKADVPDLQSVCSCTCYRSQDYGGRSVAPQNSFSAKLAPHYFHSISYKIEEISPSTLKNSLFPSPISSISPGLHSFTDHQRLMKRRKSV
KCNK3 block: human KCNK3 channel inhibitors, primary screen, CHO cells, FluxOR thallium flux, B-score. Potassium channel subfamily K member 3 (Homo sapiens), O14649. B-score at 10 µM. 0.84% of 340,000 active. FluxOR fluorescence; stronger effect = lower value;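 active = B-score under library mean minus 4 SD, starting fluorescence ratio at most library mean plus 5 SD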;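 also: more negative B-score means stronger inhibition of thallium flux through KCNK3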
KCNQ1 inh: inhibitors of human KCNQ1 channel, primary screen, cell-based, thallium flux, high-throughput | Potassium voltage-gated channel subfamily KQT member 1 (Homo sapiens), P51787 | CHO-K1 KCNQ1, FluxOR thallium flux fluorescence; stronger effect = higher value | AID 2642, 2010 | 1.3% of 310,000 active | B-score at 10 µM;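 active = compounds whose thallium flux B-score, printed positive for inhibition, exceeds three library SD while starting fluorescence stays within three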;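 also: channel opened by potassium depolarization with thallium stimulus after 20 min compound exposure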
KCC2 mod: KCC2 cotransporter modulators, thallium flux, primary screen, cell-based, HEK293 KCC2, FluoZin-2 fluorescence, MLSMR. Solute carrier family 12 member 5 (Homo sapiens), Q9H2X9. B-score of Tl+ flux slope (higher = more flux/activation; lower = inhibition) at 10 µM. AID 1456, 2008. KCC2 cells, thallium flux FluoZin-2 fluorescence. 2.2% of 190,000 active;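 active = thallium flux slope and its plate-corrected score both differing from the plate sample mean at a set confidence after two filtering rounds, in either direction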;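 also: slope of fluorescence scaled to starting intensity during 10 to 20 s after thallium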
KCNQ1 inh valid: KCNQ1 potassium channel inhibitors, confirmation, cell-based, Tl flux, duplicate; shares compounds with KCNQ1 inh; KCNQ1 cell line, FluxOR thallium flux fluorescence; inhibition, % at 10 µM; 93% of 1,600 active; AID 588353, 2011;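 active = primary screen active, with duplicate mean exceeding buffer control mean plus 3 SD of buffer wells, cut at about 28% in these data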
CHO KCNQ1 ctr: thallium flux effects in parental CHO cells, counter-screen for KCNQ1 inhibitor project, cell-based, Tl flux | fluorescence ratio (Tl flux) at 10 µM | 21% of 1,600 active | parental CHO-K1, FluxOR thallium flux fluorescence ratio; stronger effect = lower value; zero means no signal rise above baseline | AID 588366, 2011 | shares compounds with KCNQ1 inh;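 active = mean of duplicate thallium-flux fluorescence ratios in parental host cells more than 5 SD below the buffer control mean, cut at about 0.38 in these data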;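 also: ratio is peak minus minimum fluorescence divided by baseline fluorescence; actives read low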
KCNQ1 APC inh: KCNQ1 channel inhibitors, confirmation, orthogonal assay, cell-based, automated electrophysiology; calls only at 10 µM; shares compounds with KCNQ1 inh; KCNQ1-CHO cells, automated patch clamp current; 20% of 490 active;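 active = KCNQ1 current drop exceeding 3 SD of negative control wells, seen in both duplicate runs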;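 also: steady state current during a 2 s step from -80 to +40 mV; negative values mean current inhibition and positive values mean potentiation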
KCNQ2 spec: KCNQ2 channel inhibition, selectivity assay for KCNQ1 inhibitor project, cell-based | AID 651746, 2012 | 71% of 1,600 active | KCNQ2 cells, FluxOR thallium flux fluorescence | inhibition, % at 10 µM | shares compounds with KCNQ1 inh;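 active = mean percent inhibition of the KCNQ2 thallium signal more than 5 SD above the buffer-only control wells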;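 also: KCNQ2 expressed in CHO cells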
KCNQ1-KCNE1 inh: KCNQ1/KCNE1 channel inhibition, selectivity assay for KCNQ1 inhibitor project, CHO-K1 cells, thallium flux, FluxOR; inhibition, % at 10 µM; shares compounds with KCNQ1 inh; FluxOR thallium flux fluorescence; 77% of 1,600 active;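 active = mean percent inhibition of duplicate wells above the buffer-only control mean plus 3 SD of those controls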
Large screens that a line does not name were inactive (follow-up assays come after a bar, where shown). The list is not random: actives were taken first. Their share in the collection is about 4.1%.

COc1ccc2sc(-c3ccccc3OC)c(C#CC(C)(C)O)c2c1	none (no result: KCNQ1 pot, hERG protect, KCNK9 inh, KCNQ1 inh, KCC2 mod)
CSc1ccc(S(=O)(=O)N2c3ccccc3CC2C)cc1 (stereo not drawn)	KCNQ1 inh 6 (no result: KCC2 mod) | KCNQ1 inh valid 104 | CHO KCNQ1 ctr inactive | KCNQ1 APC inh active | KCNQ2 spec 99% | KCNQ1-KCNE1 inh 142%
O=c1ccc2c(-c3ccccc3)c3ccc(O)cc3oc-2c1	KCNQ1 inh 24 (no result: KCC2 mod) | KCNQ1 inh valid active | CHO KCNQ1 ctr 0 | KCNQ2 spec inactive | KCNQ1-KCNE1 inh inactive
COc1ccc(OC(C)C(=O)Nc2ccc([N+](=O)[O-])cc2)cc1 (stereo not drawn)	none
O=C(CNc1cccc2ccccc12)N/N=C/c1ccc([N+](=O)[O-])cc1	none
OCc1ccccc1OCCOc1ccc(Cl)c2cccnc12	none
Cn1ncc(Br)c1NC(=O)Nc1ccc(OC(F)(F)F)cc1	KCNQ1 inh 8 | KCNQ1 inh valid 79 | CHO KCNQ1 ctr inactive | KCNQ2 spec 132% | KCNQ1-KCNE1 inh inactive
COc1ccc(C(=O)C2CCCN(Cc3cc(Cl)ccc3O)C2)c(OC)c1 (stereo not drawn)	KCNQ1 inh 6 (no result: KCC2 mod) | KCNQ1 inh valid 62 | CHO KCNQ1 ctr inactive | KCNQ2 spec 122% | KCNQ1-KCNE1 inh 86%
CCOc1ccc(N(CC(=O)N2CCOCC2)S(=O)(=O)c2ccc(SC)cc2)cc1	none (no result: KCC2 mod)
COC(=O)c1cn(CCOc2ccccc2OC)c2ccccc12	none
COc1cccc(/C=C(/C#N)c2ccc(F)cc2)c1OCc1cccc(C(=O)O)c1	none
CCOC(=O)Cc1csc(NC(=O)c2ccc(Br)s2)n1	none (no result: KCNK3 block)
COC(=O)c1c(C)oc2ccc(N(C(=O)c3ccncc3)S(=O)(=O)c3ccc4ccccc4c3)cc12	KCNQ1 inh 8 | KCNQ1 inh valid 136.5 | CHO KCNQ1 ctr inactive | KCNQ2 spec 110.0% | KCNQ1-KCNE1 inh 140.0%
COc1cccc(CNC(=O)CCNC(=O)Cn2ccc3ccccc3c2=O)c1	KCNQ1 inh 7 | KCNQ1 inh valid inactive | CHO KCNQ1 ctr inactive | KCNQ2 spec inactive | KCNQ1-KCNE1 inh inactive
FC(F)(F)c1ccc(-c2cccc3c2C2CC3CCN2)cc1 (stereo not drawn)	none (no result: KCNQ1 pot, hERG protect, KCNK9 inh, KCNQ1 inh, KCC2 mod)
COc1ccc(CCN(C)C(=O)c2cc(-c3ccccc3)nc3ccc(C)cc23)cc1OC	none (no result: KCC2 mod)
C=CCSc1nsc(NC(=O)Nc2ccc(F)cc2)n1	KCNQ1 inh 14 (no result: KCC2 mod) | KCNQ1 inh valid 64 | CHO KCNQ1 ctr inactive | KCNQ2 spec inactive | KCNQ1-KCNE1 inh inactive

Assay outcomes (PubChem BioAssay)
